Reference: ChEMBL document CHEMBL1154352, “Toll-like receptor 7 selective synthetic oligoribonucleotide agonists: synthesis and structure-activity relationship studies” (J Med Chem, 2009)

What was measured:
Assay type in all cases: functional, cell-based
PBMC [1] = assay: Immunomodulatory activity in human PBMC assessed as induction of MCP1 after 24 hrs
Summary of the method: (§1)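 Human PBMCs plated at 5 × 10^6 cells/mL; compounds dissolved in PBS added at various concentrations, 37 °C for 24 h. Supernatant cytokines/chemokines quantified with human Luminex multiplex kit.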

PBMC [2] = assay: Immunomodulatory activity in human PBMC assessed as induction of IL1-beta after 24 hrs; summary of the method: as §1
PBMC [3] = assay: Immunomodulatory activity in human PBMC assessed as induction of TNFalpha after 24 hrs; summary of the method: as §1
PBMC [4] = assay: Immunomodulatory activity in human PBMC assessed as induction of IL12 after 24 hrs; summary of the method: as §1
PBMC [5] = assay: Immunomodulatory activity in human PBMC assessed as induction of MIP1beta after 24 hrs; summary of the method: as §1

Measured: Activity

Nc1ccn([C@@H]2O[C@H](COP(=O)(S)O[C@H]3[C@@H](O)[C@H](n4cnc5c(N)ncnc54)O[C@@H]3COP(=O)(S)O[C@H]3[C@@H](O)[C@H](n4ccc5c(=O)[nH]c(N)nc54)O[C@@H]3COP(=O)(S)O[C@H]3[C@@H](O)[C@H](n4ccc(=O)[nH]c4=O)O[C@@H]3COP(=O)(S)O[C@H]3[C@@H](O)[C@H](n4ccc5c(=O)[nH]c(N)nc54)O[C@@H]3COP(=O)(S)O[C@H]3[C@@H](O)[C@H](n4cnc5c(N)ncnc54)O[C@@H]3COP(=O)(S)O[C@H]3[C@@H](O)[C@H](n4cnc5c(N)ncnc54)O[C@@H]3CO)[C@@H](OP(=O)(S)OC[C@H]3O[C@@H](n4ccc5c(=O)[nH]c(N)nc54)[C@H](O)[C@@H]3OP(=O)(S)OC[C@H]3O[C@@H](n4ccc(N)nc4=O)[C@H](O)[C@@H]3OP(=O)(S)OC[C@H]3O[C@@H](n4ccc(=O)[nH]c4=O)[C@H](O)[C@@H]3OP(=O)(S)OC[C@H]3O[C@@H](n4ccc(=O)[nH]c4=O)[C@H](O)[C@@H]3OP(=O)(S)OCC(O)COP(=O)(S)O[C@H]3[C@@H](O)[C@H](n4ccc(=O)[nH]c4=O)O[C@@H]3COP(=O)(S)O[C@H]3[C@@H](O)[C@H](n4ccc(=O)[nH]c4=O)O[C@@H]3COP(=O)(S)O[C@H]3[C@@H](O)[C@H](n4ccc(N)nc4=O)O[C@@H]3COP(=O)(S)O[C@H]3[C@@H](O)[C@H](n4ccc5c(=O)[nH]c(N)nc54)O[C@@H]3COP(=O)(S)O[C@H]3[C@@H](O)[C@H](n4ccc(N)nc4=O)O[C@@H]3COP(=O)(S)O[C@H]3[C@@H](O)[C@H](n4cnc5c(N)ncnc54)O[C@@H]3COP(=O)(S)O[C@H]3[C@@H](O)[C@H](n4ccc5c(=O)[nH]c(N)nc54)O[C@@H]3COP(=O)(S)O[C@H]3[C@@H](O)[C@H](n4ccc(=O)[nH]c4=O)O[C@@H]3COP(=O)(S)O[C@H]3[C@@H](O)[C@H](n4ccc5c(=O)[nH]c(N)nc54)O[C@@H]3COP(=O)(S)O[C@H]3[C@@H](O)[C@H](n4cnc5c(N)ncnc54)O[C@@H]3COP(=O)(S)O[C@H]3[C@@H](O)[C@H](n4cnc5c(N)ncnc54)O[C@@H]3CO)[C@H]2O)c(=O)n1 (stereo not given in full)
active: PBMC [1] Dose-dependent effect | PBMC [2] Dose-dependent effect | PBMC [3] Dose-dependent effect | PBMC [4] Dose-dependent effect | PBMC [5] Dose-dependent effect

Nc1ccn([C@@H]2O[C@H](COP(=O)(S)O[C@H]3[C@@H](O)[C@H](n4cnc5c(N)ncnc54)O[C@@H]3COP(=O)(S)O[C@H]3[C@@H](O)[C@H](n4cnc5c(N)ncnc54)O[C@@H]3CO)[C@@H](OP(=O)(S)OC[C@H]3O[C@@H](n4ccc(=O)[nH]c4=O)[C@H](O)[C@@H]3OP(=O)(S)OC[C@H]3O[C@@H](n4ccc5c(=O)[nH]c(N)nc54)[C@H](O)[C@@H]3OP(=O)(S)OC[C@H]3O[C@@H](n4cnc5c(N)ncnc54)[C@H](O)[C@@H]3OP(=O)(S)OC[C@H]3O[C@@H](n4ccc(N)nc4=O)[C@H](O)[C@@H]3OP(=O)(S)OC[C@H]3O[C@@H](n4ccc5c(=O)[nH]c(N)nc54)[C@H](O)[C@@H]3OP(=O)(S)OC[C@H]3O[C@@H](n4ccc(N)nc4=O)[C@H](O)[C@@H]3OP(=O)(S)OC[C@H]3O[C@@H](n4ccc(=O)[nH]c4=O)[C@H](O)[C@@H]3OP(=O)(S)OC[C@H]3O[C@@H](n4ccc(=O)[nH]c4=O)[C@H](O)[C@@H]3OP(=O)(S)OCC(O)COP(=O)(S)O[C@H]3[C@@H](O)[C@H](n4ccc(=O)[nH]c4=O)O[C@@H]3COP(=O)(S)O[C@H]3[C@@H](O)[C@H](n4ccc(=O)[nH]c4=O)O[C@@H]3COP(=O)(S)O[C@H]3[C@@H](O)[C@H](n4ccc(N)nc4=O)O[C@@H]3COP(=O)(S)O[C@H]3[C@@H](O)[C@H](n4ccc5c(=O)[nH]c(N)nc54)O[C@@H]3COP(=O)(S)O[C@H]3[C@@H](O)[C@H](n4ccc(N)nc4=O)O[C@@H]3COP(=O)(S)O[C@H]3[C@@H](O)[C@H](n4cnc5c(N)ncnc54)O[C@@H]3COP(=O)(S)O[C@H]3[C@@H](O)[C@H](n4ccc5c(=O)[nH]c(N)nc54)O[C@@H]3COP(=O)(S)O[C@H]3[C@@H](O)[C@H](n4ccc(=O)[nH]c4=O)O[C@@H]3COP(=O)(S)O[C@H]3[C@@H](O)[C@H](n4ccc(N)nc4=O)O[C@@H]3COP(=O)(S)O[C@H]3[C@@H](O)[C@H](n4cnc5c(N)ncnc54)O[C@@H]3COP(=O)(S)O[C@H]3[C@@H](O)[C@H](n4cnc5c(N)ncnc54)O[C@@H]3CO)[C@H]2O)c(=O)n1 (stereo not given in full)
active: PBMC [1] Dose-dependent effect | PBMC [2] Dose-dependent effect | PBMC [3] Dose-dependent effect | PBMC [4] Dose-dependent effect | PBMC [5] Dose-dependent effect

Nc1ccn([C@@H]2O[C@H](COP(=O)(S)O[C@H]3[C@@H](O)[C@H](n4cnc5c(N)ncnc54)O[C@@H]3COP(=O)(S)O[C@H]3[C@@H](O)[C@H](n4ccc5c(=O)[nH]c(N)nc54)O[C@@H]3COP(=O)(S)O[C@H]3[C@@H](O)[C@H](n4ccc(=O)[nH]c4=O)O[C@@H]3COP(=O)(S)O[C@H]3[C@@H](O)[C@H](n4ccc(=O)[nH]c4=O)O[C@@H]3COP(=O)(S)O[C@H]3[C@@H](O)[C@H](n4cnc5c(N)ncnc54)O[C@@H]3COP(=O)(S)O[C@H]3[C@@H](O)[C@H](n4cnc5c(N)ncnc54)O[C@@H]3CO)[C@@H](OP(=O)(S)OC[C@H]3O[C@@H](n4ccc5c(=O)[nH]c(N)nc54)[C@H](O)[C@@H]3OP(=O)(S)OC[C@H]3O[C@@H](n4ccc(N)nc4=O)[C@H](O)[C@@H]3OP(=O)(S)OC[C@H]3O[C@@H](n4ccc(=O)[nH]c4=O)[C@H](O)[C@@H]3OP(=O)(S)OC[C@H]3O[C@@H](n4ccc(=O)[nH]c4=O)[C@H](O)[C@@H]3OP(=O)(S)OCC(O)COP(=O)(S)O[C@H]3[C@@H](O)[C@H](n4ccc(=O)[nH]c4=O)O[C@@H]3COP(=O)(S)O[C@H]3[C@@H](O)[C@H](n4ccc(=O)[nH]c4=O)O[C@@H]3COP(=O)(S)O[C@H]3[C@@H](O)[C@H](n4ccc(N)nc4=O)O[C@@H]3COP(=O)(S)O[C@H]3[C@@H](O)[C@H](n4ccc5c(=O)[nH]c(N)nc54)O[C@@H]3COP(=O)(S)O[C@H]3[C@@H](O)[C@H](n4ccc(N)nc4=O)O[C@@H]3COP(=O)(S)O[C@H]3[C@@H](O)[C@H](n4cnc5c(N)ncnc54)O[C@@H]3COP(=O)(S)O[C@H]3[C@@H](O)[C@H](n4ccc5c(=O)[nH]c(N)nc54)O[C@@H]3COP(=O)(S)O[C@H]3[C@@H](O)[C@H](n4ccc(=O)[nH]c4=O)O[C@@H]3COP(=O)(S)O[C@H]3[C@@H](O)[C@H](n4ccc(=O)[nH]c4=O)O[C@@H]3COP(=O)(S)O[C@H]3[C@@H](O)[C@H](n4cnc5c(N)ncnc54)O[C@@H]3COP(=O)(S)O[C@H]3[C@@H](O)[C@H](n4cnc5c(N)ncnc54)O[C@@H]3CO)[C@H]2O)c(=O)n1 (stereo not given in full)
active: PBMC [1] Dose-dependent effect | PBMC [2] Dose-dependent effect | PBMC [3] Dose-dependent effect | PBMC [4] Dose-dependent effect | PBMC [5] Dose-dependent effect
